This is a sample that favours compounds with a hit; in the whole collection about 3.5% have one here.
MrgX1 allo act: allosterically activates human MrgX1 receptor signaling; Q96LB2; MrgX1-HEK293, Fluo-4 calcium flux, FDSS; active compounds read high; B-score at 10 µM; hit rate 0.63% among 310,000;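 active = plate-corrected calcium response at least 3 library SD above typical, normal starting fluorescence, not activating the receptor alone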;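 note: compound read alongside a low EC10 to EC30 dose of BAM8-22 agonist; peak minus trough fluorescence over baseline measured at the second addition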
Target sequence (Q96LB2 whole entry, looked up): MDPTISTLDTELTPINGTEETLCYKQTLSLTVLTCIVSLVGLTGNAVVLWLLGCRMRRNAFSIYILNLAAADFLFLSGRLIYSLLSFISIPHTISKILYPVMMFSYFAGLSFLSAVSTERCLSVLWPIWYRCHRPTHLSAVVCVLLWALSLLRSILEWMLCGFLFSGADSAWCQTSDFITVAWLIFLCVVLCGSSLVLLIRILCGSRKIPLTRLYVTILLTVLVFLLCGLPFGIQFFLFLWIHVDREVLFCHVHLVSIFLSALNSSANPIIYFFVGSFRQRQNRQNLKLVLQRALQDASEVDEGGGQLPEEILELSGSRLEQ
RGS4 inh: human RGS4 inhibition; P49798; HEK293 M3R/RGS4 inducible, Fluo-4 calcium flux; active compounds read high; triggered by carbachol at its EC20; B-score at 10 µM; hit rate 0.45% among 310,000; AID 463165;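 active = B-score, a plate-corrected calcium signal, over three deviations above library mean, with baseline fluorescence within five deviations of library mean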;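 note: RGS4 expression induced by doxycycline in cells with stable M3 receptor; B-score is computed from the integrated fluorescence ratio over baseline after carbachol; higher B-score means a larger calcium signal and so more RGS4 inhibition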
Target sequence (P49798 whole entry, looked up): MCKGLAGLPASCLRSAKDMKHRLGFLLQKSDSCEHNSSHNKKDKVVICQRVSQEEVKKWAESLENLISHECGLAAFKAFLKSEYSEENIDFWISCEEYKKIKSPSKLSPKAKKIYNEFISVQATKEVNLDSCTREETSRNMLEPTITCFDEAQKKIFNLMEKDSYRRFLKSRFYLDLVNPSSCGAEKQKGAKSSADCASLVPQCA
MrgX1 ag: agonists of human MrgX1 receptor | AID 588627 | hit rate 0.44% among 310,000 | Q96LB2 | B-score at 10 µM | MrgX1-HEK293 cells, Fluo-4 calcium fluorescence, agonist mode; active compounds read high;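 active = calcium response B-score plate-corrected fluorescence ratio at least 3 library SD, with starting fluorescence B-score inside 5 SD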
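Material: MrgX1-expressing HEK293 cells / Dosing: compound as first of three additions / Incubation: overnight seeding, then 1 h dark dye loading / Signal: Fluo-4 NW calcium fluorescence / Evaluation: B-scored fluorescence response ratio / Benchmarks: positive and negative control wells on each plate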
MrgX1 antag: antagonists of human MrgX1 receptor; hit rate 1.3% among 310,000; B-score at 10 µM; MRGX1-HEK293 calcium flux, Fluo-4, BAM8-22 antagonism; active compounds read low; AID 588676;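 active = calcium-response B-score plate-corrected more than 3 library SD below zero, starting fluorescence within 5 deviations, no agonist response on first addition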;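 note: peak minus trough fluorescence over baseline after final BAM8-22 challenge near maximal dose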
RGS4 pot: potentiators or activators of RGS4 | HEK293 M3R/inducible RGS4, carbachol calcium flux Fluo4; active compounds read low | B-score at 10 µM | hit rate 0.92% among 310,000 | AID 463111;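 active = B-score of the integrated calcium signal more than 4 SD below the library mean, with starting fluorescence not abnormally high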;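 note: negative B-score means reduced calcium response which marks RGS4 activation or potentiation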
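test system = M3R-expressing HEK293 line, RGS4 induced by doxycycline | probe or stimulus = carbachol at ECmax as muscarinic agonist stimulus | timing = dye loading 30 min 37 °C, buffer rest 30 min RT | signal = calcium dye Fluo4 fluorescence | evaluation = B score from integrated fluorescence ratio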
RGS4 act valid: confirmation of RGS4 activators; shares compounds with RGS4 pot; HEK293 M3R/RGS4 inducible, carbachol calcium flux Fluo4; inhibition, % at 10 µM; hit rate 89% among 1,100; AID 602282;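 active = inhibition above 3 SD of the buffer control wells, cut at about 41% in these data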;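 note: signal is the integrated peak-minus-minimum Fluo4 fluorescence over baseline ratio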
RGS4 act ctr: RGS4 activator counter-screen hit in non-induced cells; shares compounds with RGS4 pot; HEK293 M3R non-induced RGS4, Fluo4 calcium flux; after carbachol challenge at its EC90; inhibition, % at 10 µM; hit rate 82% among 1,100; AID 602283;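 active = inhibition exceeding 3 SD of buffer-only control wells, cut at about 26% in these data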;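 note: percent drop in integrated peak-minus-baseline over baseline Fluo4 ratio after carbachol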
* hit, by the source's call; i = inactive; / = no result given.

SMILES	MrgX1 allo act	RGS4 inh	MrgX1 ag	MrgX1 antag	RGS4 pot	RGS4 act valid	RGS4 act ctr
CCC1CCCCN1S(=O)(=O)c1ccc(NC(=O)c2nc(S(C)(=O)=O)ncc2Cl)cc1 (stereo unspecified)	i	i	i	i	i	/	/
COc1ccc(CN(C)C(=O)Cc2ccc(OC)c(S(=O)(=O)N3CCOCC3)c2)cc1	i	i	i	i	i	/	/
C=CCN(CC=C)CCCOc1ccc(Br)cc1Cl	i	i	i	i	i	/	/
COc1ccc(C(=O)C2CCCN(C3Cc4ccccc4C3)C2)cc1OC (stereo unspecified)	i	i	i	i	-8.61*	86.0*	45.8*
COc1ccc(C(=O)Nc2ccccc2C(=O)N2CCCCC2C)cc1 (stereo unspecified)	i	i	i	i	i	/	/
CCCn1c2c(c(O)c(C(=O)Nc3nccs3)c1=O)CCCC2	i	i	i	i	i	/	/
C=CCNC(=O)c1ccc2nc(-c3ccccc3)c(-c3ccccc3)nc2c1	i	i	i	i	-8.91*	77.0*	44.3*
O=C(OCCN1CCCC1)C1(c2ccccc2)CCCC1	/	i	/	/	-9.27*	94.0*	92.8*
Cc1ncc(C[n+]2csc(CCOC(=O)C34CC5CC(CC(C5)C3)C4)c2C)c(N)n1	i	i	i	i	i	/	/
Cc1ccc(C(C)C)c(OCCCNCc2cccnc2)c1	i	i	i	i	-8.7*	91.5*	59.8*
CC1=C(C(=O)OC(C)(C)C)C(c2ccc3ccccc3c2)NC(=O)N1C (stereo unspecified)	i	i	i	i	-8.02*	93.5*	81.3*
CCOC(=O)c1c(NC(C)=O)sc2c(OCC(O)CNC(C)(C)C)c(Br)ccc12 (stereo unspecified)	i	i	i	i	-10.3*	94.0*	94.3*
Cc1nn(-c2ccccc2)c(Cl)c1C(=O)OCC(=O)NCCc1ccccc1	i	i	i	i	-7.96*	44.5*	0.0
COc1cc(C(=O)N/C(=C/c2ccc(F)cc2)C(=O)NC(C(=O)O)c2ccccc2)cc(OC)c1OC (stereo unspecified)	i	i	i	i	i	/	/
CCCC(=O)NC(Nc1c(C)n(C)n(-c2ccccc2)c1=O)C(Cl)(Cl)Cl (stereo unspecified)	i	i	i	i	i	/	/
CC(C)n1nccc1NC(=O)Nc1ccccc1	i	i	i	i	i	/	/
CC(Oc1ccccc1)C(=O)NC1CCN(Cc2ccccc2)CC1 (stereo unspecified)	i	i	i	i	-8.26*	80.0*	53.3*
Cc1nn(CC(=O)Nc2cccc(C(F)(F)F)c2)c(=O)c2cccn12	i	i	i	i	i	/	/
O=C(NCc1ccc2c(c1)OCO2)c1ccc(C2SCC(=O)N2Cc2ccco2)cc1 (stereo unspecified)	i	i	i	i	-7.68*	71.0*	83.8*
CC1CCN(CCCOc2ccc(Cl)cc2Br)CC1	i	i	i	i	i	/	/
CC(=O)c1c(C)[nH]c(C(=O)Nc2nc(-c3ccc(Cl)cc3)cs2)c1C	i	i	i	i	-8.24*	94.0*	91.8*
CN1CCN(C(=O)N2c3ccccc3C=Cc3ccccc32)CC1	i	i	i	i	-9.71*	94.0*	69.3*
CCOC(=O)c1sc(-c2ccc(Cl)cc2)nc1O	i	i	i	i	i	/	/
CCc1ccc(C(=O)N/N=C/c2ccncc2)s1	i	i	i	i	i	/	/
CC1(C)Cc2cccc(Oc3cc(NN4CCCCC4)c([N+](=O)[O-])cc3[N+](=O)[O-])c2O1	i	i	i	i	i	/	/
SMILES	MrgX1 allo act	RGS4 inh	MrgX1 ag	MrgX1 antag	RGS4 pot	RGS4 act valid	RGS4 act ctr
Cc1c(C)c2c(C)nn(-c3ccccc3)c2[nH]c1=O	i	i	i	i	i	/	/
COc1ccc(-c2csc3ncnc(N4CCN(S(=O)(=O)c5ccc(Cl)s5)CC4)c23)cc1	i	i	i	i	i	/	/
CSc1cc(-c2ccccc2)n(C)c(=O)c1C#N	i	i	i	i	i	/	/
N#Cc1c(N2CCN(C(=O)c3ccco3)CC2)nc(-c2ccccc2)c2c1CCCC2	i	i	i	i	-8.16*	91.0*	48.3*
COc1cc(/C=C(\NC(=O)c2ccccc2)C(=O)Nc2cccc(O)c2)c([N+](=O)[O-])cc1OC	i	i	i	i	i	/	/
CC(C)=CCc1c(O)cc(O)c2c1OC(c1ccc(O)cc1)CC2=O (stereo unspecified)	i	i	i	i	-9.93*	90.5*	85.8*
COc1ccc(C(=O)c2sc3nc(C)cc(-c4cccs4)c3c2N)cc1	/	i	/	/	i	/	/
CN1CCN(CC(=O)Nc2c(C(=O)c3ccccc3)oc3ccccc23)CC1	i	i	i	i	-9.96*	70.0*	26.8*
CC(C)c1ccc(CN2CCC(Oc3ccc(C(=O)N4CCCC4)cc3)CC2)cc1	i	i	i	i	-9.11*	91.5*	63.3*
O=C(CN1CCCC1)N1c2ccccc2C=Cc2ccccc21	i	i	i	i	-10.3*	82.0*	40.8*
COC(=O)c1cc(OC)c(OC)cc1NC(=S)N1CCN(C)CC1	i	i	i	i	i	/	/
Cc1ccc(-c2nc(CN(Cc3c(C)nn(C)c3C)C(C)C)c(C)o2)o1	i	i	i	i	i	/	/
Cc1cc(C)n(CCCNCC(O)c2ccccc2)n1 (stereo unspecified)	i	i	i	i	i	/	/
O=C1NC(c2ccccc2)=C(c2ccc3ccccc3n2)C(c2ccccc2)N1 (stereo unspecified)	i	i	i	i	i	/	/
CCC1Oc2ccccc2C(=O)N(CC(=O)c2ccc3c(c2)OCCO3)C1=O (stereo unspecified)	i	i	i	i	-8.09*	72.5*	83.8*
O=C1/C(=C\c2ccccn2)SC(=S)N1Nc1ncc(C(F)(F)F)cc1Cl	i	i	i	i	i	/	/
CCOC(=O)c1ccc(Nc2cc(C)nc(-c3ccccc3O)n2)cc1	i	i	i	i	-8.26*	89.5*	65.8*
COC(=O)C(C(=O)OC)C(c1ccccc1)C(C(=O)c1ccccc1)[N+](=O)[O-] (stereo unspecified)	i	i	i	i	i	/	/
Cc1ccc(Cl)cc1NC(=O)CN1CCN(S(=O)(=O)N2CCC(C)CC2)CC1	i	i	i	i	i	/	/
CN1CCCC(CC2Oc3ccccc3Sc3ccccc32)C1 (stereo unspecified)	i	i	i	i	-9.11*	93.0*	91.8*
